Data from publication PMC6469250 (Annals of Clinical and Translational Neurology, 2019).
Where two headings read alike, the source gives them in different places.

Columns and labels:
[1] = tested on: hLTP; conditions: cited from earlier work
[2] = cited from earlier work
[3] = tested on: 5xFAD mice; format: in vivo
Summary of the method: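 Six-month-old 5xFAD and Wt littermates got 2400 ppm test compound or control diet for three months (n = 9/group). Frozen 20 μm sections were stained overnight at 4°C with anti-Iba-1, CD68 or CD11b (1:200), Alexa secondaries (1:700) and FSB (400 nmol/L) for plaques. KCa3.1 was detected with APC064 or P4997 (1:3000); microglial co-localisation used three images per mouse. Imaging and analysis were blinded.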

[4] = Pharmacokinetics in rats: total plasma and brain concentrations by LC-MS; format: in vivo; conditions: oral gavage 50 mg/kg, rats (Fig. 6D)
[5] = tested on: primary microglia; assay: AβO-induced proinflammatory activation of cultured primary microglia; format: cell-based, mouse
Summary of the method: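 Primary microglia came from mixed glia cultures and were exposed to AβO (100 nmol/L) for 24 h with test compound or vehicle. For qPCR, RNA was kit-extracted and analysed by the 2‑ΔΔCt method with Actb as reference. For p38MAPK, cells were lysed in Triton/SDS buffer with protease and phosphatase inhibitors, then immunoblotted with anti-phospho-p38MAPK and anti-p38MAPK (1:1000).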

[6] = biological target: KCa3.1 (Mus musculus, UniProt O89109); assay: Whole-cell patch-clamp on AβO-activated cultured primary microglia; format: cell-based; conditions: AβO 100 nmol/L 24 h, senicapoc 1 μmol/L (Fig. 7A)
Chain of KCa3.1 (Mus musculus, UniProt O89109) (O89109 whole entry): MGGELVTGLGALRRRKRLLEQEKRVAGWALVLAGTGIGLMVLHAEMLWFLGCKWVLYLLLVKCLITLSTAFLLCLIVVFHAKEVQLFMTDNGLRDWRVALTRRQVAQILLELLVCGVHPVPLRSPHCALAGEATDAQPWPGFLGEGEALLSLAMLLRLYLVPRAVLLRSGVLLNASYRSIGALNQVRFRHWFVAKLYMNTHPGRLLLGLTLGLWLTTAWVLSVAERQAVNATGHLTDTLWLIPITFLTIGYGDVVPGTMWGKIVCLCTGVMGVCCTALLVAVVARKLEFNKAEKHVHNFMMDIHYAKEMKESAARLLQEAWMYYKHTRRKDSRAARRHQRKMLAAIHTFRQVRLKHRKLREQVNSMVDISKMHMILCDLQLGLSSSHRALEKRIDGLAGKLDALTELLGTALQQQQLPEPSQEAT
Summary of the method: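 Whole-cell patch-clamp was done on cultured primary microglia after 24 h AβO (100 nmol/L) with test compound or vehicle. An aspartate-based internal solution was used. KCa3.1 conductance was taken from the slope of the TRAM-34-sensitive KCa current between −80 and −75 mV.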

[7] = tested on: 5xFAD mice; assay: Memory tasks: novel object recognition and step-through passive avoidance; format: in vivo; conditions: 5xFAD mice at 9 months of age; no significant memory deficits in 5xFAD/control diet mice
[8] = Pharmacokinetics in mice: total plasma and brain concentrations by LC-MS; format: in vivo; conditions: male, C57BL/6J, mouse
[9] = cited from earlier work; remark: listed apart in the source
[10] = tested on: 5xFAD mice; assay: hLTP in hippocampal slices from treated 5xFAD mice; format: in vivo; conditions: senicapoc diet for three months; to the level of Wt mice (Fig. 8F and G)
Summary of the method: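 5xFAD and Wt littermates aged six months were fed test compound-medicated (2400 ppm) or control diet for three months. Hippocampal slices then received high-frequency stimulation. The read-out was mean percent change in fEPSP slope from baseline, averaged 50–60 min after HFS, from 8–12 slices of 5–6 mice per group. Data are mean ± SE; two-way ANOVA with Bonferroni.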

[11] = tested on: KCa3.1; conditions: read-out: IC50 for KCa3.1 inhibition; cited from earlier work
[12] = tested on: 5xFAD mice; assay: qPCR of acutely isolated microglia after three months of senicapoc diet; format: in vivo
Summary of the method: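 Six-month-old 5xFAD and Wt littermates were fed 2400 ppm test compound or control diet ad lib for three months (n = 9/group). Microglia were acutely isolated with anti-CD11b magnetic beads. RNA was extracted, reverse-transcribed and pre-amplified. Pro-inflammatory and M2-like transcripts (Arg1, CD206, […], IGF-1) were quantified by 2‑ΔΔCt against Actb. Groups were compared by two-way ANOVA with Bonferroni.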

[13] = humans; cited from earlier work

SMILES: CN(C)c1ccc(O)c2c1C[C@H]1C[C@H]3[C@H](N(C)C)C(O)=C(C(N)=O)C(=O)[C@@]3(O)C(O)=C1C2=O [minocycline]
- hLTP disruption by Aβ [1]: prevent the hLTP disruption

SMILES: NC(=O)C(c1ccccc1)(c1ccc(F)cc1)c1ccc(F)cc1 [senicapoc]
- protein binding [2]: 95%
- number of microglia expressing KCa3.1 ([3]; medicated diet for three months (Fig. 8B)): significantly reduced
- reduction of CD11b immunoreactivity ([3]; medicated diet for three months, P < 0.001 (Fig. 8A)): 45%
- oral availability [4]: roughly 60%
- AβO-induced microglial proliferation ([5]; AβO 100 nmol/L 24 h, senicapoc 1 μmol/L if not otherwise indicated (Fig. 7B)): block
- AβO-induced production of NO ([5]; AβO 100 nmol/L 24 h, senicapoc 1 μmol/L if not otherwise indicated (Fig. 7E)): block
- AβO-induced expression of microglial activation mediators IL-1β, IL-6 and iNOS ([5]; AβO 100 nmol/L 24 h, senicapoc 1 μmol/L, qPCR (Fig. 7C)): block
- AβO-induced activation of p38MAPK ([5]; AβO 100 nmol/L, senicapoc 1 μmol/L, Western blotting (Fig. 7D)): block
- AβO-induced microglial KCa3.1 currents [6]: block
- cognitive benefit [7]: could not be demonstrated
- concentration at 1 h ([8]; brain, ip, 50 mg/kg): 43 ± 8 µM
- half-life ([8]; plasma): ~1 h
- hemolysis and hemoglobin levels ([9]; Phase-2 clinical trial): reduced hemolysis and increased hemoglobin levels
- primary clinical end-point: reduction in the rate of vaso-occlusive pain crisis ([9]; Phase-3): failed to achieve its primary clinical end‐point
- safety and tolerability in humans ([9]; Phase-3 clinical trial for sickle cell anemia): safe and well‐tolerated
- reduced induction of hLTP in 5xFAD mice [10]: rectified
- IC50 [11]: 11 nM
- expressions of proinflammatory modulators IL-1β, TNF-α, IL-6, and iNOS (qPCR) ([12]; medicated diet for three months (Fig. 8C)): significantly reduced
- markers typical of an M2-like phenotype (qPCR) ([12]; medicated diet for three months (Fig. S5)): no changes
- half-life [13]: ~ 7 day
